# Laboratory results: ChEMBL document CHEMBL4342471, “Discovery of Thieno[2,3-d]pyrimidine-Based Hydroxamic Acid Derivatives as Bromodomain-Containing Protein 4/Histone Deacetylase Dual Inhibitors Induce Autophagic Cell Death in Colorectal Carcinoma Cells” (J Med Chem, 2020)
# Activity calls are given as the source filed them. No cut-off for these calls is given here.
# What was measured:
# [1] = tested on: HCT-116; assay: Effect on histone H3 expression level in human HCT116 cells measured after 24 hrs by Western blot analysis; assay type: functional, cell-based
# [2] = tested on: DLD-1; assay: Antiproliferative activity against human DLD1 cells assessed as reduction in cell viability measured after 24 to 48 hrs by MTT assay; assay type: functional, cell-based
# [3] = tested on: SW-620; assay: Antiproliferative activity against human SW620 cells assessed as reduction in cell viability measured after 24 to 48 hrs by MTT assay; assay type: functional, cell-based
# [4] = tested on: HCT-116; assay: Decrease in BRD4 expression in human HCT116 cells incubated for 24 hrs by western blot analysis; assay type: functional, cell-based
# [5] = tested on: HCT-116; assay: Antiproliferative activity against human HCT116 cells assessed as reduction in cell viability measured after 24 to 48 hrs by MTT assay; assay type: functional, cell-based
# [6] = target: T1, Bromodomain-containing protein 4 (Homo sapiens, UniProt O60885); assay: Inhibition of BRD4 in human HCT116 cells assessed as induction of autophagy by measuring LC3-I cleavage to LC3-II at 2 uM measured after 24 hrs by Western blot analysis; assay type: cell-based
# Outline: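 HCT-116 cells were treated for 24 hours with 0.5 μM, 2.0 μM or 10 μM agents. LC3 (LC3-I to LC3-II conversion) and p62 were then detected by western blot.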
# [7] = target: T1, Bromodomain-containing protein 4; assay: Inhibition of BRD4 in human HCT116 cells assessed as activation of IL6-JAK-STAT signaling pathway by measuring increase in OSM mRNA level at 2 uM after 24 hrs by RT-PCR analysis; assay type: cell-based
# Outline: (§1)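 HCT-116 cells were incubated for 24 hours with the test agents at 0.5, 2.0 or 10 μM. IL6, OSM, LIF and CTF1 mRNA levels were then measured.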
# [8] = target: T1, Bromodomain-containing protein 4; assay: Inhibition of BRD4 in human HCT116 cells assessed as induction of autophagy by measuring p62 degradation at 2 uM measured after 24 hrs by Western blot analysis; assay type: cell-based
# Outline: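 HCT-116 cells incubated 24 h with test agent at 2.0 µM, alongside 0.5 µM and 10 µM comparator treatments; LC3 and p62 protein detected by western blot.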
# [9] = tested on: Mus musculus; assay: Induction of autophagy in BALB/cAnNCrl mouse xenografted with human HCT116 cells assessed as increase in LC3-II level in tumor tissue at 30 mg/kg, po administered on day 1 to day 19 measured on day 19 by immunohistochemical analysis; assay type: functional, organism-based
# Outline: (§2)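 HCT-116 xenograft mice were dosed orally at 15 or 30 mg/kg, or 30 mg/kg for reference agents, for 19 days, with vehicle or saline controls. Tumor sections were stained for Ki-67, c-Myc, Ac-H3, BRD4, LC3-II, LIFR and p-STAT3 by immunohistochemistry, and TUNEL staining was used as the apoptosis marker.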
# [10] = target: T1, Bromodomain-containing protein 4; assay: Inhibition of BRD4 in human HCT116 cells assessed as activation of IL6-JAK-STAT signaling pathway by measuring increase in CTF1 mRNA level at 2 uM after 24 hrs by RT-PCR analysis; assay type: cell-based; outline: as §1
# [11] = target: T1, Bromodomain-containing protein 4; assay: Inhibition of BRD4 in human HCT116 cells assessed as activation of IL6-JAK-STAT signaling pathway by measuring increase in LIF mRNA level at 2 uM after 24 hrs by RT-PCR analysis; assay type: cell-based; outline: as §1
# [12] = target: T1, Bromodomain-containing protein 4; assay: Inhibition of GST-tagged BRD4 bromodomain (unknown origin) using biotinylated histone H4KAc peptide (1 to 21 residues) as substrate by HTRF assay
# [13] = target: T1, Bromodomain-containing protein 4; assay: Inhibition of BRD4 in human HCT116 cells assessed as activation of IL6-JAK-STAT signaling pathway by measuring increase in IL6 mRNA level at 2 uM after 24 hrs by RT-PCR analysis; assay type: cell-based; outline: as §1
# [14] = tested on: Mus musculus; assay: Increase in phosphorylated STAT3 expression in tumor tissue of BALB/cAnNCrl mouse xenografted with human HCT116 cells at 30 mg/kg, po administered on day 1 to day 19 measured on day 19 by immunohistochemical analysis; assay type: functional, organism-based; outline: as §2
# [15] = tested on: Mus musculus; assay: Increase in LIFR expression in tumor tissue of BALB/cAnNCrl mouse xenografted with human HCT116 cells at 30 mg/kg, po administered on day 1 to day 19 measured on day 19 by immunohistochemical analysis; assay type: functional, organism-based; outline: as §2
# [16] = target: T2, Protein deacetylase HDAC6 (Homo sapiens, UniProt Q9UBN7); assay: Inhibition of HDAC6 (unknown origin) using biotinylated histone H3 KAc peptide (1 to 21 residues) as substrate by HTRF assay
# T2 sequence (Q9UBN7 whole entry): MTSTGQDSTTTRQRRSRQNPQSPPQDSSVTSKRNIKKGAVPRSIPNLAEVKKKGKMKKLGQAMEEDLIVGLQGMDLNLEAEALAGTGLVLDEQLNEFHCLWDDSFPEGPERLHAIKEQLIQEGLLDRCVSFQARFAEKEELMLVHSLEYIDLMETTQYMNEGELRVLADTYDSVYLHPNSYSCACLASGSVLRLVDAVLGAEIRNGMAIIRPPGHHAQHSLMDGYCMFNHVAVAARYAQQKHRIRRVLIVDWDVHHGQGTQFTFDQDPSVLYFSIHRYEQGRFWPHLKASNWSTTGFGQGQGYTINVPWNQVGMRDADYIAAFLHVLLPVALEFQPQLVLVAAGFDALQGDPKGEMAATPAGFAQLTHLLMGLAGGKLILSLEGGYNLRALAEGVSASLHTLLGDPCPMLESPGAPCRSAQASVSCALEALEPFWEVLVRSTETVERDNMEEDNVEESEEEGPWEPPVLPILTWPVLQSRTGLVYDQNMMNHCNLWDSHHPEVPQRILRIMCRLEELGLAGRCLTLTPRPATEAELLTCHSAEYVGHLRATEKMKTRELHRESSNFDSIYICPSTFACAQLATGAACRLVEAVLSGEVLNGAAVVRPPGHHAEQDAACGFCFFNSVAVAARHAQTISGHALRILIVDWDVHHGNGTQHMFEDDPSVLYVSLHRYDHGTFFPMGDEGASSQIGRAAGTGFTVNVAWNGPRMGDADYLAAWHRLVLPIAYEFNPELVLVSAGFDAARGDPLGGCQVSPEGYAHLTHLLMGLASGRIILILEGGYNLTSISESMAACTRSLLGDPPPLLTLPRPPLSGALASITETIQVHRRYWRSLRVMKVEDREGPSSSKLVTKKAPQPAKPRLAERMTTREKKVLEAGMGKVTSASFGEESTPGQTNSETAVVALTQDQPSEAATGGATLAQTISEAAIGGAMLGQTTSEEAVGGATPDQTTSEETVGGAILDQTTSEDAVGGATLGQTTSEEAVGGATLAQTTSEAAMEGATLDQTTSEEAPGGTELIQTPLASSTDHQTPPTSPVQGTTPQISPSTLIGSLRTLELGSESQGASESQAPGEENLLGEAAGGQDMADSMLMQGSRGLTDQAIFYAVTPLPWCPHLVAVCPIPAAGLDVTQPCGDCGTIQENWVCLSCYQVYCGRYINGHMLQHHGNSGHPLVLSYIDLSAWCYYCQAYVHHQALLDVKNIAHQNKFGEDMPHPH
# [17] = target: Histone deacetylase 2 (Homo sapiens, UniProt Q92769)
# Histone deacetylase 2, sequence (Q92769 whole entry, the tested form may be a part): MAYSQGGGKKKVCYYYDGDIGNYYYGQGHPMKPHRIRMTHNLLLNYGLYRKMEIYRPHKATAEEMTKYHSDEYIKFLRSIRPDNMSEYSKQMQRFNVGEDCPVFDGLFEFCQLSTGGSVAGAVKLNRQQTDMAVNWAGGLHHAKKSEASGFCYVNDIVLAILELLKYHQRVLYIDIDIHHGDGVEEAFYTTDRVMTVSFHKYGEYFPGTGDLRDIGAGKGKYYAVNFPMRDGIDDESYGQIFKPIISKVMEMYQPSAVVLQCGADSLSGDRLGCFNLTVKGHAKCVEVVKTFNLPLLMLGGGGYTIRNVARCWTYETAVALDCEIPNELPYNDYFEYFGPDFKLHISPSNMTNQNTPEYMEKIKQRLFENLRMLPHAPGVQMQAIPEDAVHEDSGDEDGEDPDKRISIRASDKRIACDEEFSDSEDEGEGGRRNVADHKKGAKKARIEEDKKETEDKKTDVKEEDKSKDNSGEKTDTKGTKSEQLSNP
# [18] = target: T3, Histone deacetylase 7 (Homo sapiens, UniProt Q8WUI4); assay: Inhibition of HDAC7 (unknown origin) using biotinylated histone H3 KAc peptide (1 to 21 residues) as substrate by HTRF assay
# T3 sequence (Q8WUI4 whole entry): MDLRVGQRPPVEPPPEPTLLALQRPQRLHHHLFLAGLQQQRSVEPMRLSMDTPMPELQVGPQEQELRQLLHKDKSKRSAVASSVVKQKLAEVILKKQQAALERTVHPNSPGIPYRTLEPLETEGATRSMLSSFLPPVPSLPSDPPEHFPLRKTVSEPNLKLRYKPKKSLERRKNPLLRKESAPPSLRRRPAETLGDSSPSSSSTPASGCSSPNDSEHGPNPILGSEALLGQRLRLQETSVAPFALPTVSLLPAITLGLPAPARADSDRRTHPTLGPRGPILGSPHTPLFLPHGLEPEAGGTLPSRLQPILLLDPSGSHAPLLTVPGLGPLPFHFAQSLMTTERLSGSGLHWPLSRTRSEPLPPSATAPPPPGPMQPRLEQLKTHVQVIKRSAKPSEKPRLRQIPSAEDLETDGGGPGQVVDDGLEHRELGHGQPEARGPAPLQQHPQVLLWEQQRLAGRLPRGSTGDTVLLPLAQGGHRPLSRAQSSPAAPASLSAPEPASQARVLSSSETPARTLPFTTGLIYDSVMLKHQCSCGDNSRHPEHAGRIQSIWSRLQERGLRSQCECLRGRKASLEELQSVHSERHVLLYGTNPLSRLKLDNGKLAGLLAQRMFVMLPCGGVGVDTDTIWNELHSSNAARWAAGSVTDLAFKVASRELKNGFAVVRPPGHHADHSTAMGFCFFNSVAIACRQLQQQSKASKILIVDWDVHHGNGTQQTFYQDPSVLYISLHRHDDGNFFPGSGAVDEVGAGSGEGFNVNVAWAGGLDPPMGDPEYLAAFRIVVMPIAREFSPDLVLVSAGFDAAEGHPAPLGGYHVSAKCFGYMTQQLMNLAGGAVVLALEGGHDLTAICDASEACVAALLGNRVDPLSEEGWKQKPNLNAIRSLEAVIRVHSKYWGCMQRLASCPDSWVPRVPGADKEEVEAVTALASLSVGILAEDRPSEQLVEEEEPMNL
smiles,measurement,setting,value
COc1cc(OC)c2c(=O)[nH]c(-c3cc(C)c(OCCO)c(C)c3)nc2c1 [APABETALONE],Activity,[1],inactive
same,IC50,[2],> 10 µM
same,IC50,[3],> 10 µM
same,inhibition,[4],Active
same,IC50,[5],12.8 µM
Cc1cc(-c2nc3sc4c(c3c(=O)[nH]2)CCN(C)C4)cc(C)c1O,inhibition,[6],Active
same,inhibition,[7],inactive
same,inhibition,[8],Active
same,Activity,[9],Active
same,inhibition,[10],inactive
same,inhibition,[11],inactive
same,IC50,[12],0.85 µM
same,inhibition,[13],inactive
same,IC50,[5],1.33 µM
O=C(CCCCCCC(=O)Nc1ccccc1)NO,Activity,[1],inactive
same,Activity,[14],Active
same,Activity,[15],Active
Cc1noc(C)c1-c1nc2sc3c(c2c(=O)[nH]1)CCN(CC(=O)NO)C3,IC50,[2],22.6 µM
same,IC50,[3],19.6 µM
same,IC50,[16],0.455 µM
same,IC50,[12],> 10 µM
same,IC50,[17],0.489 µM
same,IC50,[5],22.8 µM
same,IC50,[18],> 10 µM
